{"data": "Measured values gathered from unrelated publications", "note": "Each line is one published result; the experiments were not run side by side."}
{"Structure (SMILES)": "CNC(C)C1CCC(N)C(OC2C(N)CC(N)C(OC3OCC(C)(O)C(NC)C3O)C2O)O1 (stereo not shown)", "organism": "Bacillus subtilis", "test": "microbial growth, broth dilution", "endpoint": "MIC", "result": "1 mg/L"}
{"Structure (SMILES)": "O=C(Nc1cccc(F)c1)c1ccc(COC(Cn2ccnc2)c2ccc(Cl)cc2Cl)cc1 (stereo not shown)", "organism": "Nakaseomyces glabratus", "test": "microbial growth, broth dilution", "endpoint": "MIC80", "result": "0.125 mg/L"}
{"Structure (SMILES)": "[H]/N=C(/N)N[C@H]1[C@H](O)[C@@H](O)[C@H](O[C@@H]2O[C@@H](C)[C@](O)(C=O)[C@H]2O[C@@H]2O[C@@H](CO)[C@H](O)[C@@H](O)[C@@H]2NC)[C@@H](N/C(N)=N\\[H])[C@@H]1O", "organism": "Bacillus subtilis", "test": "microbial growth, well diffusion", "test system": "MTCC121", "conditions": "1000 µg/mL, 18 h", "endpoint": "inhibition zone", "result": "24 mm"}
{"Structure (SMILES)": "O=C(Nc1ccc(Br)cc1)c1ccc(COC(Cn2ccnc2)c2ccc(Cl)cc2Cl)cc1 (stereo not shown)", "organism": "Nakaseomyces glabratus", "test": "microbial growth, broth dilution", "endpoint": "MIC80", "result": "0.125 mg/L"}
{"Structure (SMILES)": "C/C(=N/NC(=O)c1cn(-c2ccccc2)nc1-c1ccccc1)c1c(O)cc(C)oc1=O", "organism": "Bacillus subtilis", "test": "microbial growth", "endpoint": "MIC", "result": "50 mg/L"}
{"Structure (SMILES)": "C#CCOC(=O)ON=C1C=CC(=C(C#N)c2ccccc2)C=C1", "organism": "Nakaseomyces glabratus", "test": "microbial killing, broth dilution", "test system": "ATCC15126", "conditions": "48 h", "endpoint": "MFC", "result": "16 mg/L"}
{"Structure (SMILES)": "C[C@@H]1[C@H](O)[C@@H](C)/C=C/C=C/C=C/C=C/C=C/C=C/C=C/[C@H](O[C@@H]2O[C@H](C)[C@@H](O)[C@H](N)[C@@H]2O)C[C@@H]2O[C@](O)(C[C@@H](O)C[C@@H](O)[C@H](O)CC[C@@H](O)C[C@@H](O)CC(=O)O[C@H]1C)C[C@H](O)[C@H]2C(=O)O", "organism": "Cryptococcus neoformans", "test": "microbial growth, broth dilution", "conditions": "72 h", "endpoint": "MIC", "result": "0.25 mg/L"}
{"Structure (SMILES)": "C#CCON=C1C=CC(=C(C#N)c2ccccc2)C=C1", "organism": "Nakaseomyces glabratus", "test": "microbial killing, broth dilution", "test system": "ATCC15126", "conditions": "48 h", "endpoint": "MFC", "result": "32 mg/L"}
{"Structure (SMILES)": "CCOC(=O)/C=C1/SC(N/N=C/c2c(-c3ccc(OC)cc3)nc3ncccn23)=NC1=O", "organism": "Bacillus subtilis", "test": "microbial growth, well diffusion", "test system": "ATCC6051", "conditions": "100 µg/mL", "endpoint": "inhibition zone", "result": "11 mm"}
{"Structure (SMILES)": "C/C(=N/NC(=O)c1cn(-c2ccccc2)nc1-c1ccc(Br)cc1)c1c(O)cc(C)oc1=O", "organism": "Bacillus subtilis", "test": "microbial growth", "endpoint": "MIC", "result": "70 mg/L"}
{"Structure (SMILES)": "C=CC(=O)ON=C1C=CC(=C(C#N)c2ccccc2)C=C1", "organism": "Nakaseomyces glabratus", "test": "microbial growth, broth dilution", "test system": "ATCC15126", "conditions": "48 h", "endpoint": "MIC", "result": "16 mg/L"}
{"Structure (SMILES)": "C/C(=N/NC(=O)c1cn(-c2ccccc2)nc1-c1ccc(Cl)cc1)c1c(O)cc(C)oc1=O", "organism": "Bacillus subtilis", "test": "microbial growth", "endpoint": "MIC", "result": "70 mg/L"}
{"Structure (SMILES)": "O=C(Nc1ccc2cccnc2c1)c1ccc(COC(Cn2ccnc2)c2ccc(Cl)cc2Cl)cc1 (stereo not shown)", "organism": "Nakaseomyces glabratus", "test": "microbial growth, broth dilution", "endpoint": "MIC80", "result": "8 mg/L"}
{"Structure (SMILES)": "OC(Cn1cncn1)(Cn1cncn1)c1ccc(F)cc1F", "organism": "Cryptococcus neoformans", "test": "microbial growth, broth dilution", "test system": "H99", "conditions": "48 h", "endpoint": "MIC", "result": "8 mg/L"}
{"Structure (SMILES)": "O=C(Nc1ccc2[nH]ccc2c1)c1ccc(COC(Cn2ccnc2)c2ccc(Cl)cc2Cl)cc1 (stereo not shown)", "organism": "Nakaseomyces glabratus", "test": "microbial growth, broth dilution", "endpoint": "MIC80", "result": "128 mg/L"}
{"Structure (SMILES)": "CC(=O)ON=C1C=CC(=C(C#N)c2ccccc2)C=C1", "organism": "Nakaseomyces glabratus", "test": "microbial growth, broth dilution", "test system": "ATCC15126", "conditions": "48 h", "endpoint": "MIC", "result": "16 mg/L"}
